Assay [1] in a line: Her2 expression decrease, cell viability multiplex – SKBR3 breast tumor cells, AlphaScreen, ATP viability, primary screen (AID 461;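 active = Her2 level under about 52% in both replicate screens, with viability over 70% of control, limit read from the data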;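 as to Her2 level: lower value means less Her2 protein in the cells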;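 as to viability: percent of carrier control wells set as 100% viability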). Particulars: SKBR3 Her2 protein level, 18-24 h, measured here: SKBR3 viability, ATP luminescence, at 10 µM.
Assay [2] deals with Receptor tyrosine-protein kinase erbB-2 (Homo sapiens) (UniProt P04626). The description is as above. The conditions noted are these: 18-24 h, at 10 µM, stronger effect = lower value.
The nature of assay [3]: reduced viability of SK-BR-3 breast cancer cells – cell-based, 24 h, human, pilot screen (AID 572;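 active = viability at or below 10% of carrier control in both of two separate runs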;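 also: compound exposure lasted between 18 and 24 h rather than exactly 24 h; 100% = carrier-treated control wells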). Particulars: SK-BR-3 viability, CellTiter-Glo luminescence, at 10 µM, stronger effect = lower value. Background: In ATP-based viability assays light output follows the ATP content of the culture.
Assay [4] is described as follows: HUVEC growth inhibition – cell-based, human, primary screen (AID 575).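 Also: 100% = median of untreated cell wells with 0.1% DMSO on each plate.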 Particulars: HUVEC proliferation, CellTiter-Glo luminescence, 72 h; at 10 µM; stronger effect = lower value. The method in brief: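 System – primary HUVEC, no more than 12 passages · Medium – Low-serum (2% FBS) EBM, supplemented · Times – 72 h exposure, 37 °C, 5% CO2, 30 min RT equilibration · Measured by – luminescent ATP assay · Read-out – % viability relative to median vehicle-well signal on each plate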

Assay [5] can be described thus: H69AR cell proliferation blockers – human, duplicate replicates, primary screen (AID 580;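 active = viability at or under a set limit in both replicates, limit being median viability minus 3 SD, cut at about 48% in these data, passing the limit was not always enough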;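 also: 100% = mean luminescence of untreated wells and 0% = no signal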). The conditions noted are these: H69AR lung tumor cells viability, ATP luminescence, 72 h; at 10 µM; stronger effect = lower value.
The nature of assay [6]: MRP1 drug-resistance reversers in H69AR cells – cell-based, doxorubicin co-treatment, pilot screen (AID 601;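 active = viability loss from added drug above about 55%, and viability with drug at most 40%, in both replicates, limit read from the data, passing the limit was not always enough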). The conditions noted are these: CellTiter-Glo, 72 h, at 10 µM; for differential viability (reversal): stronger effect = higher value.
A short description of assay [7]: yeast transport mutant growth inhibition pilot in 384-well plates, post-Golgi transport modulator project (AID 636; in the data active = inhibition above about 31%). Particulars: absorbance 615 nm, about 18 h, stronger effect = higher value.
Assay [8] in a line: growth suppression of yeast trafficking mutant, preliminary HTS, modulators of trafficking downstream of Golgi apparatus project, 1536-format plate, OD 615 nm (AID 637; in the data active = inhibition above about 30%). The conditions noted are these: yeast transport mutant growth, absorbance 615 nm, 18 h; stronger effect = higher value.
Where [9] appears, read: H69AR cells + 2 uM doxorubicin, measured here: viability with 2 uM doxorubicin, stronger effect = lower value.
Setting [10] is: H69AR cells, compound alone cytotoxicity.

Calls of active or inactive are those of the source.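 The calls were made as follows, unless noted: active = viability at or below 30% in both replicate assays; inconclusive = viability at or below 30% in just one of the two assays; inactive = the rest.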

Sequence of Receptor tyrosine-protein kinase erbB-2 (Homo sapiens) (P04626 whole entry, looked up): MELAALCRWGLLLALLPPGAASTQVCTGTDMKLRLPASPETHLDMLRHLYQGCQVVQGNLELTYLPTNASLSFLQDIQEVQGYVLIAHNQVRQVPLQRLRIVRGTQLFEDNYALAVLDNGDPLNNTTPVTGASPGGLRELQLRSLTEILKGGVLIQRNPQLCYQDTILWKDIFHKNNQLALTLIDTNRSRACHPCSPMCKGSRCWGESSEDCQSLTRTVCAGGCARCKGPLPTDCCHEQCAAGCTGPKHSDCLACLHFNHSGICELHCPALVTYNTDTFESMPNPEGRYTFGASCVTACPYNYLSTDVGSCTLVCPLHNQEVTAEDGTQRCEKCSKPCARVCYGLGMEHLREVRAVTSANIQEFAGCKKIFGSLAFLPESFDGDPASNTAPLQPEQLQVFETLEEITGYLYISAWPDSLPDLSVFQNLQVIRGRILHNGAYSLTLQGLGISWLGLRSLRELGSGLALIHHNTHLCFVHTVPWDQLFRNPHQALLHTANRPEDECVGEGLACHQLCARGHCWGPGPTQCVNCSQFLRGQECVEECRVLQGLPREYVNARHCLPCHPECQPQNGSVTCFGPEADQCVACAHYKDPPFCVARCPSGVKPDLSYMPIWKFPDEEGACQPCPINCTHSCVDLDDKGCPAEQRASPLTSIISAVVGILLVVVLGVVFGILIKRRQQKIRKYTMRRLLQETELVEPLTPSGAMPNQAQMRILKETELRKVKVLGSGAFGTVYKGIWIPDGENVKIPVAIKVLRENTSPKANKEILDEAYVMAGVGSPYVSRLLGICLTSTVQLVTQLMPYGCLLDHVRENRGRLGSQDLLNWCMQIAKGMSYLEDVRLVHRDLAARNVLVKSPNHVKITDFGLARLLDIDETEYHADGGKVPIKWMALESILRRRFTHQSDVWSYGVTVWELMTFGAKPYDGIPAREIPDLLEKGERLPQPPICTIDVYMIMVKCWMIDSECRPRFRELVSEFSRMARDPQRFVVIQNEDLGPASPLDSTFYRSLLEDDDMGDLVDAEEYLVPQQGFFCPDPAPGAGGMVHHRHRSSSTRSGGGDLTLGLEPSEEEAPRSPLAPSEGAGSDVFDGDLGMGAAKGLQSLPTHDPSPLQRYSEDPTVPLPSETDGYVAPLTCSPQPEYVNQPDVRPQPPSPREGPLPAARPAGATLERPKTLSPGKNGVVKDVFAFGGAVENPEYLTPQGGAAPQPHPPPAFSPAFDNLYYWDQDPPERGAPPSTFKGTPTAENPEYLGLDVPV

`CC(=O)Nn1c(C)nnc1-n1nc(C)cc1C`: the viability in assay [1] was 126%; in assay [3], 126% (inactive); in assay [4], 77.5% (inactive); in assay [5], 97.8% (inactive); in assay [6] (setting [9]), 93.4%; in assay [6] (setting [10]), 97.8%. The Her2 level in assay [2] was 112% (inactive). Moreover, the differential viability (reversal) in assay [6] (H69AR cells + 2 uM doxorubicin) was 4.38% (inactive). Besides, the inhibition is -1.95% (inactive) in assay [7] and -1.64% (inactive) in assay [8].

Regarding `O=C(Nn1c(C2CC2)nc2ccccc2c1=O)c1ccco1`, the viability in assay [1] is 109%; in assay [3], 109% (inactive); in assay [4], 93.9% (inactive); in assay [5], 95.4% (inactive); in assay [6] (setting [9]), 95.9%; in assay [6] (setting [10]), 95.4%. For the same compound, the Her2 level in assay [2] is 108% (inactive). The differential viability (reversal) in assay [6] (H69AR cells + 2 uM doxorubicin) is -0.5% (inactive). Further, the values for the inhibition in assay [7] and in assay [8] were -3.77% (inactive) and -6.39% (inactive), respectively.

Turning to `COc1ccc(Br)cc1C(=O)Nc1nnn(C)n1`, the viability in assay [1] is 81.5%; in assay [3], 81.5% (inactive); in assay [4], 106% (inactive); in assay [5], 104% (inactive); in assay [6] (setting [9]), 93.2%; in assay [6] (setting [10]) it was 104%. Further, in assay [2], the Her2 level is 106% (inactive). Besides, in assay [6] (H69AR cells + 2 uM doxorubicin), the differential viability (reversal) is 10.9% (inactive). In addition, the inhibition was 3.95% (inactive) in assay [7] and 30.5% (active) in assay [8].

For `COc1ccc(-c2cn3c(C)c(C(=O)Nc4cc(NC(C)=O)ccc4OC)sc3n2)cc1`, the viability in assay [1] was 92%; in assay [3], 92% (inactive); in assay [4] it was 71.5% (inactive); in assay [5] it was 20.2% (active); in assay [6] (setting [9]), 63.1%; in assay [6] (setting [10]) it was 20.2%. In assay [2], the Her2 level is 79.5% (inactive). Further, in assay [6] (H69AR cells + 2 uM doxorubicin), the differential viability (reversal) was -42.9% (inactive). Also, the values for the inhibition in assay [7] and in assay [8] were -5.73% (inactive) and -2.13% (inactive), respectively.

Regarding `Cc1noc(C)c1C(=O)Nc1ccc(Cl)cc1C(F)(F)F`, the viability in assay [1] was 91%; in assay [3], 91% (inactive); in assay [4], 84.7% (inactive); in assay [5] it was 93.1% (inactive); in assay [6] (setting [9]) it was 94%; in assay [6] (setting [10]) it was 93.1%. Further, the Her2 level in assay [2] is 86.5% (inactive). In addition, in assay [6] (H69AR cells + 2 uM doxorubicin), the differential viability (reversal) is -0.845% (inactive). The inhibition is -6.13% (inactive) in assay [7] and 3.11% (inactive) in assay [8].

On to `OC1C[N+]2(CCCCC2)C1`, for which the viability in assay [1] is 98%; in assay [3], 98% (inactive); in assay [4], 99.6% (inactive); in assay [5] it was 109% (inactive); in assay [6] (setting [9]), 95.6%; in assay [6] (setting [10]), 109%. The Her2 level in assay [2] was 82% (inactive). In addition, the differential viability (reversal) in assay [6] (H69AR cells + 2 uM doxorubicin) was 13% (inactive). The inhibition is -4.8% (inactive) in assay [7] and -3.23% (inactive) in assay [8].

Consider `O=C(CSc1nnc2ccccn12)NCCN1C(=O)CSC1=O`, for which the viability in assay [1] was 134%; in assay [3], 134% (inactive); in assay [4] it was 92.5% (inactive); in assay [5], 105% (inactive); in assay [6] (setting [9]), 93.6%; in assay [6] (setting [10]), 105%. The Her2 level in assay [2] is 85.5% (inactive). Also, the differential viability (reversal) in assay [6] (H69AR cells + 2 uM doxorubicin) is 11.8% (inactive). The inhibition is -3.64% (inactive) in assay [7] and -0.32% (inactive) in assay [8].

In the case of `Cc1cc(C)n(-c2nc(C)nc3sc4c(c23)CCC(C)C4)n1` (stereo not given), the viability is 92.5% in assay [1]; 92.5% (inactive) in assay [3]; 80.8% (inactive) in assay [4]; 96.4% (inactive) in assay [5]; 96.8% in assay [6] (setting [9]); 96.4% in assay [6] (setting [10]). The Her2 level in assay [2] was 108% (inactive). Besides, in assay [6] (H69AR cells + 2 uM doxorubicin), the differential viability (reversal) is -0.45% (inactive). Further, the inhibition was -1.04% (inactive) in assay [7] and -13.8% (inactive) in assay [8].

As to `COc1ccc2c(c1)[nH]c1c(=O)n(CCN(C)C)cnc12`, the viability in assay [1] was 105%; in assay [3] it was 105% (inactive); in assay [4], 104% (inactive); in assay [5] it was 91.8% (inactive); in assay [6] (setting [9]), 100%; in assay [6] (setting [10]), 91.8%. The Her2 level in assay [2] is 85.5% (inactive). Further, the differential viability (reversal) in assay [6] (H69AR cells + 2 uM doxorubicin) was -8.28% (inactive). The figures for the inhibition in assay [7] and in assay [8] were -3.16% (inactive) and 1.48% (inactive), respectively.

With `O=C(Nc1nc(-c2ccccc2)cs1)C1CCCCN1S(=O)(=O)c1ccccc1` (stereo not given), the viability in assay [1] is 100%; in assay [3], 100% (inactive); in assay [4], 71.5% (inactive); in assay [5], 73.8% (inactive); in assay [6] (setting [9]), 92%; in assay [6] (setting [10]) it was 73.8%. In addition, the Her2 level in assay [2] is 80% (inactive). Besides, in assay [6] (H69AR cells + 2 uM doxorubicin), the differential viability (reversal) was -18.2% (inactive). The figures for the inhibition in assay [7] and in assay [8] were -0.13% (inactive) and 11.4% (inactive), respectively.

As to `CCOC(=O)CSc1nnc(-c2ccc(S(=O)(=O)N3CCOCC3)cc2)n1-c1ccccc1`, the viability in assay [1] was 93%; in assay [3], 93% (inactive); in assay [4], 94.4% (inactive); in assay [5] it was 105% (inactive); in assay [6] (setting [9]) it was 87.7%; in assay [6] (setting [10]), 105%. The Her2 level in assay [2] was 83.5% (inactive). Moreover, the differential viability (reversal) in assay [6] (H69AR cells + 2 uM doxorubicin) is 17.4% (inactive). The inhibition in assay [7] was -1.97% (inactive); in assay [8], 1.43% (inactive).

For `CC(C)C(NC(=O)c1ccco1)C(=O)NCC(c1ccco1)N1CCCCC1` (stereo not given), the viability in assay [1] is 96.5%; in assay [3], 96.5% (inactive); in assay [4], 94.8% (inactive); in assay [5], 93.9% (inactive); in assay [6] (setting [9]), 75.8%; in assay [6] (setting [10]) it was 93.9%. The Her2 level in assay [2] was 94.5% (inactive). For the same compound, the differential viability (reversal) in assay [6] (H69AR cells + 2 uM doxorubicin) was 18.1% (inactive). Moreover, the inhibition in assay [7] was -2.97% (inactive); in assay [8], -0.32% (inactive).

In the case of `Cc1onc(-c2ccccc2Cl)c1C(=O)Nc1cccnc1`, the viability in assay [1] was 102%; in assay [3], 102% (inactive); in assay [4] it was 103% (inactive); in assay [5] it was 95.6% (inactive); in assay [6] (setting [9]) it was 94.2%; in assay [6] (setting [10]), 95.6%. The Her2 level in assay [2] was 72% (inactive). Moreover, the differential viability (reversal) in assay [6] (H69AR cells + 2 uM doxorubicin) was 1.41% (inactive). Besides, the inhibition in assay [7] is -7.57% (inactive); in assay [8], -1.31% (inactive).

For orientation: viability means a read-out of living cells in per cent, often relative to untreated cells. The inhibition is the drop in the measured response relative to a control, in per cent.
